Results from ChEMBL document CHEMBL3393034, “Discovery of piperidine ethers as selective orexin receptor antagonists (SORAs) inspired by filorexant” (Bioorg Med Chem Lett, 2015).
In brackets after ≈: the same amount, converted by molar mass. Activity calls are given as the source filed them. No cut-off for these calls is given here.

Experiments:
Orexin receptor type 2 [1] = target: T1, Orexin receptor type 2 (Homo sapiens, UniProt O43614); assay: Antagonist activity at human OX2R by radioligand displacement assay
T1 sequence (O43614 whole entry): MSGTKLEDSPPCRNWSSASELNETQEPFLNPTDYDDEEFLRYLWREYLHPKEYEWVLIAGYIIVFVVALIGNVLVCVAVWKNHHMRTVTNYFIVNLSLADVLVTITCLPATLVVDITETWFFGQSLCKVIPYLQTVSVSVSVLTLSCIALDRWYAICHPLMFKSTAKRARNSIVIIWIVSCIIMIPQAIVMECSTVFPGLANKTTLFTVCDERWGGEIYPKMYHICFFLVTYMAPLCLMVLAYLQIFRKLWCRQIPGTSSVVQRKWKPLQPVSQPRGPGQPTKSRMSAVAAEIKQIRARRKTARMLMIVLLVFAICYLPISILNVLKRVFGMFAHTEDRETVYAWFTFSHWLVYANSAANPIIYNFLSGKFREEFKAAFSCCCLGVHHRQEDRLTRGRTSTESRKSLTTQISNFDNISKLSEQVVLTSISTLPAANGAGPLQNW
In short: (§1)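 Radioligand-displacement binding assay at the human orexin receptor; affinity expressed as Ki; data for racemates unless otherwise noted.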

Homo sapiens = species on record: Homo sapiens; assay: Selectivity ratio of Ki for human OX1R to Ki for human OX2R
In short: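 Selectivity index for OX2R over OX1R, calculated from radioligand-displacement binding Ki values at the two human receptors.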

[2] = target: T2, Orexin/Hypocretin receptor type 1 (Homo sapiens, UniProt O43613); assay: Antagonist activity at human OX1R by radioligand displacement assay; in short: as §1
T2 sequence (O43613 whole entry): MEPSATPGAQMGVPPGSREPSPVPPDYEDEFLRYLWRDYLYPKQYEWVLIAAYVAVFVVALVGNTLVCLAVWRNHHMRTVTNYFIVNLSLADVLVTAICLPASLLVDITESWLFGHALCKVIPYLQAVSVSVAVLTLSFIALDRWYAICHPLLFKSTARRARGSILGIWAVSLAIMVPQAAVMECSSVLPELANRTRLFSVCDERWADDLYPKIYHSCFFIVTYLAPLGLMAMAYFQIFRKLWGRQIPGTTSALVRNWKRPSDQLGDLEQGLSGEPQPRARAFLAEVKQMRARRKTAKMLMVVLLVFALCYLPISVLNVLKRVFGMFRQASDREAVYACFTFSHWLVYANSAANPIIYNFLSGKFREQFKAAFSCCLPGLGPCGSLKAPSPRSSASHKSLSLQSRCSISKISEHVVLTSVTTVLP

Orexin receptor type 2 [3] = target: T1, Orexin receptor type 2; assay: Antagonist activity at human OX2R by FLIPR assay
In short: (§2)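 Functional FLIPR readout in CHO cells engineered to overexpress the human orexin receptor; antagonism expressed as IC50.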

[4] = target: T2, Orexin/Hypocretin receptor type 1; assay: Antagonist activity at human OX1R by FLIPR assay; in short: as §2
[5] = Plasma protein binding in human; type: ADME, cell-free; conditions: read-out: PPB (converted)
P-gp = assay: Binding affinity to human P-gp assessed as apparent passive permeability; type: ADME; conditions: not told
Rattus norvegicus [6] = assay: Ex vivo receptor occupancy of OX2R in rat at 30 mg/kg, po after 30 mins; type: functional
In short: (§3)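 Rats received a single 30 mg/kg oral dose. Receptor occupancy, plasma level and CSF level were determined at t = 30 min.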

[7] = Plasma protein binding in rat; type: ADME, cell-free; conditions: read-out: PPB (converted)
Rattus norvegicus [8] = assay: Effect on sleep-wake cycle in rat assessed as increase in delta sleep at 30 mg/kg, po after 30 mins relative to vehicle-treated control; type: functional, organism-based; parameters: dose 30 mg/kg
In short: (§4)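 EEG-telemetry in rats, 30 mg/kg oral versus vehicle (20% vitamin E TPGS). Dosing was at 09:00 in the active phase (ZT 17:00, 7 h before lights on), recorded from 30 min pre-dose to 2 h post-dose. Active wake, light, delta and REM sleep were scored as means in 10-min bins. Balanced crossover over 3 consecutive days, N=6.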

[9] = Half life in Sprague-Dawley rat at 2 mg/kg, iv; type: ADME, organism-based; parameters: dose 2 mg/kg, route intravenous; conditions: in vivo
In short: (§5)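 Sprague–Dawley rats were dosed intravenously at 2 mg/kg and orally at 10 mg/kg. Readouts were clearance (mL/min/kg), terminal half-life, plasma AUC (µM•h) and oral bioavailability (%).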

[10] = Lipophilicity, log D of the compound by HPLC analysis; type: physicochemical
[11] = AUC in Sprague-Dawley rat at 10 mg/kg, po; type: ADME, organism-based; parameters: dose 10 mg/kg, route oral; conditions: plasma; in short: as §5
[12] = Aqueous solubility of the compound at pH 7; type: physicochemical; conditions: aqueous medium
[13] = Oral bioavailability in Sprague-Dawley rat at 10 mg/kg; type: ADME, organism-based; conditions: in vivo; in short: as §5
[14] = Cmax in beagle dog at 3 mg/kg, po; type: ADME, organism-based, Canis lupus familiaris; parameters: dose 3 mg/kg, route oral; conditions: in vivo
In short: (§6)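 Beagle dogs were dosed intravenously at 0.125 mg/kg and orally at 3 mg/kg. Readouts were clearance (mL/min/kg), terminal half-life, and oral AUC (µM•h), Cmax (µM), Tmax (h) and bioavailability (%).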

[15] = Drug uptake in rat CSF at 30 mg/kg, po after 30 mins; type: ADME, organism-based; parameters: dose 30 mg/kg, route oral; conditions: cerebrospinal fluid, read-out: Drug uptake; in short: as §3
[16] = Cmax in Sprague-Dawley rat at 30 mg/kg, po; conditions: in vivo
Rattus norvegicus [17] = assay: Effect on sleep-wake cycle in rat assessed as change in active wake at 30 mg/kg, po after 30 mins relative to vehicle-treated control; type: functional, organism-based; parameters: dose 30 mg/kg; in short: as §4
[18] = Half life in beagle dog at 0.125 mg/kg, iv; type: ADME, organism-based, Canis lupus familiaris; parameters: dose 0.125 mg/kg, route intravenous; conditions: in vivo; in short: as §6
[19] = Oral bioavailability in Sprague-Dawley rat at 30 mg/kg; conditions: in vivo
[20] = Tmax in beagle dog at 3 mg/kg, po; type: ADME, organism-based, Canis lupus familiaris; parameters: dose 3 mg/kg, route oral; conditions: in vivo; in short: as §6
[21] = Oral bioavailability in beagle dog at 3 mg/kg; type: ADME, organism-based, Canis lupus familiaris; conditions: in vivo; in short: as §6
[22] = AUC in Sprague-Dawley rat at 30 mg/kg, po; conditions: plasma
[23] = Fraction unbound in human plasma; type: ADME, cell-free
[24] = Plasma concentration in rat at 30 mg/kg, po after 30 mins; type: ADME, organism-based; parameters: dose 30 mg/kg, route oral; in short: as §3
[25] = AUC in beagle dog at 3 mg/kg, po; type: ADME, organism-based, Canis lupus familiaris; parameters: dose 3 mg/kg, route oral; conditions: plasma; in short: as §6
[26] = Tmax in Sprague-Dawley rat at 30 mg/kg, po; conditions: in vivo
[27] = Fraction unbound in rat plasma; type: ADME, cell-free
[28] = Aqueous solubility of the compound at pH 2; type: physicochemical; conditions: aqueous medium
[29] = Clearance in Sprague-Dawley rat at 2 mg/kg, iv; type: ADME, organism-based; parameters: dose 2 mg/kg, route intravenous; conditions: in vivo; in short: as §5
[30] = Clearance in beagle dog at 0.125 mg/kg, iv; type: ADME, organism-based, Canis lupus familiaris; parameters: dose 0.125 mg/kg, route intravenous; conditions: in vivo; in short: as §6
Rattus norvegicus [31] = assay: Effect on sleep-wake cycle in rat assessed as increase in REM sleep at 30 mg/kg, po after 30 mins relative to vehicle-treated control; type: functional, organism-based; parameters: dose 30 mg/kg; in short: as §4

CC1CCC(Oc2ccnc3c(Br)cccc23)CN1C(=O)c1ccccc1-n1nccn1 (racemic)
Ki (Orexin receptor type 2 [1]): 0.0026 µM
Ratio Ki (Homo sapiens): 423
Ki [2]: 1.1 µM

CC1CCC(Oc2ccnc3ccc(Br)cc23)CN1C(=O)c1ccccc1-n1nccn1 (racemic)
Ki (Orexin receptor type 2 [1]): 0.0052 µM
Ratio Ki (Homo sapiens): 90
Ki [2]: 0.47 µM

C[C@@H]1CC[C@@H](Oc2ccnc3c(F)cccc23)CN1C(=O)c1ccccc1N(C)C
Ki (Orexin receptor type 2 [1]): 0.37 µM

CC1CCC(Oc2cccc3ccncc23)CN1C(=O)c1ccccc1-n1nccn1 (racemic)
Ki (Orexin receptor type 2 [1]): 0.0093 µM
Ratio Ki (Homo sapiens): 97
Ki [2]: 0.9 µM

CC1CCC(Oc2ccnc3c(Cl)cccc23)CN1C(=O)c1ccccc1-n1nccn1 (racemic)
Ki (Orexin receptor type 2 [1]): 0.0009 µM
Ratio Ki (Homo sapiens): 567
Ki [2]: 0.51 µM

C[C@@H]1CC[C@@H](Oc2nccc3ccccc23)CN1C(=O)c1ccccc1-n1nccn1 (relative stereo)
Ki (Orexin receptor type 2 [1]): 0.0003 µM

Cc1cc(OC2CCC(C)N(C(=O)c3ccccc3-n3nccn3)C2)c2ccccc2n1 (racemic)
Ki (Orexin receptor type 2 [1]): 0.0289 µM
Ratio Ki (Homo sapiens): 125
Ki [2]: 3.6 µM

Cc1ccc(-n2nccn2)c(C(=O)N2CCCC(Oc3cccc4ccccc34)C2)c1 (stereo unspecified)
Ki (Orexin receptor type 2 [1]): 0.018 µM
Ratio Ki (Homo sapiens): 0.5
Ki [2]: 0.009 µM

C[C@@H]1CC[C@@H](Oc2ccnc3c(F)cccc23)CN1C(=O)c1ccccc1-c1ncccn1
Ki (Orexin receptor type 2 [1]): 0.0008 µM
Ratio Ki (Homo sapiens): 1500
Ki [2]: 1.2 µM

Cc1ccc(-n2nccn2)c(C(=O)N2CCCC(Oc3ccc(F)c(C)c3)C2)c1 (stereo unspecified)
Ki (Orexin receptor type 2 [1]): 0.055 µM
Ratio Ki (Homo sapiens): 2
Ki [2]: 0.106 µM

Cc1ccc(-c2ncccn2)c(C(=O)N2C[C@H](COc3ccc(F)cn3)CC[C@H]2C)c1 [FILOREXANT]
IC50 (Orexin receptor type 2 [3]): 0.017 µM
Ratio Ki (Homo sapiens): 9
Ki [2]: 0.0029 µM
IC50 [4]: 0.016 µM

CC1CCC(Oc2ccnc3c(F)cccc23)CN1C(=O)c1ccccc1-n1nccn1 (racemic)
Ki (Orexin receptor type 2 [1]): 0.0013 µM
Ki [2]: 0.91 µM

O=C(c1ccccc1-n1nccn1)N1CCC(F)(F)[C@@H](Oc2ccc3ccccc3n2)C1
Ki (Orexin receptor type 2 [1]): 0.521 µM
Ki [2]: 0.0013 µM

Cc1ccc(-n2nccn2)c(C(=O)N2C[C@H](Oc3cccc4ccccc34)CC[C@H]2C)c1 (relative stereo)
Ki (Orexin receptor type 2 [1]): 0.001 µM
Ratio Ki (Homo sapiens): 13
Ki [2]: 0.013 µM

CC1CCC(Oc2cc(C(F)(F)F)nc3ccccc23)CN1C(=O)c1ccccc1-n1nccn1 (racemic)
Ki (Orexin receptor type 2 [1]): 0.149 µM

CC1CCC(Oc2cccc3cccnc23)CN1C(=O)c1ccccc1-n1nccn1 (racemic)
Ki (Orexin receptor type 2 [1]): 0.0098 µM
Ratio Ki (Homo sapiens): 78
Ki [2]: 0.76 µM

Cc1ccc(-n2nccn2)c(C(=O)N2CCCC(COc3ccc(F)c(C)c3)C2)c1 (stereo unspecified)
Ki (Orexin receptor type 2 [1]): 0.0089 µM
Ratio Ki (Homo sapiens): 0.6
Ki [2]: 0.0055 µM

C[C@@H]1CC[C@@H](Oc2ccnc3c(F)cccc23)CN1C(=O)c1ccccc1-c1cccnc1
Ki (Orexin receptor type 2 [1]): 0.063 µM
Ratio Ki (Homo sapiens): 302
Ki [2]: 19 µM

CC1CCC(Oc2c(Br)cnc3ccccc23)CN1C(=O)c1ccccc1-n1nccn1 (racemic)
Ki (Orexin receptor type 2 [1]): 0.18 µM

CC1CCC(Oc2cccc3cnccc23)CN1C(=O)c1ccccc1-n1nccn1 (racemic)
Ki (Orexin receptor type 2 [1]): 0.0075 µM
Ratio Ki (Homo sapiens): 55
Ki [2]: 0.415 µM

C[C@@H]1CC[C@@H](Oc2ccnc3c(F)cccc23)CN1C(=O)c1ccccc1-n1nccn1
fraction unbound [5]: 0.029
Ki (Orexin receptor type 2 [1]): 0.0006 µM
Papp (P-gp): 34 ×10⁻⁶ cm/s
Occ (Rattus norvegicus [6]): 72%
fraction unbound [7]: 0.04
Activity (Rattus norvegicus [8]): Active
half-life [9]: 24 min
logD [10]: 2.35
IC50 (Orexin receptor type 2 [3]): 0.018 µM
AUC [11]: 3.9 µM·h
solubility [12]: 161 µM (≈ 69.5 µg/mL)
bioavailability [13]: 19%
Cmax [14]: 5.65 µM
concentration at 0.5 h [15]: 0.339 µM
Cmax [16]: 15.7 µM
Activity (Rattus norvegicus [17]): Active
half-life [18]: 42 min
bioavailability [19]: 50%
Tmax [20]: 22.8 min
bioavailability [21]: 60%
AUC [22]: 30.1 µM·h
fraction unbound [23]: 0.03
concentration at 0.5 h [24]: 9.5 µM
AUC [25]: 16 µM·h
Ki [2]: 0.965 µM
Tmax [26]: 30 min
fraction unbound [27]: 0.03
solubility [28]: 182 µM (≈ 78.5 µg/mL)
IC50 [4]: 3.91 µM
clearance [29]: 22.5 mL/min/kg
clearance [30]: 6.2 mL/min/kg
Activity (Rattus norvegicus [31]): Active

COc1cnc(O[C@@H]2CC[C@@H](C)N(C(=O)c3ccccc3-n3nccn3)C2)c2ccccc12
Ki (Orexin receptor type 2 [1]): 0.00024 µM
Ki [2]: 0.00041 µM

CC1CCC(Oc2cccc3ncccc23)CN1C(=O)c1ccccc1-n1nccn1 (racemic)
Ki (Orexin receptor type 2 [1]): 0.0051 µM
Ratio Ki (Homo sapiens): 202
Ki [2]: 1.03 µM

CC1CCC(Oc2ccnc3ccccc23)CN1C(=O)c1ccccc1-n1nccn1 (racemic)
Ki (Orexin receptor type 2 [1]): 0.0068 µM
Ratio Ki (Homo sapiens): 397
Ki [2]: 2.7 µM
